Drawing on ChEMBL document CHEMBL1152146, “Non-nucleoside inhibitors of the hepatitis C virus NS5B RNA-dependant RNA polymerase: 2-aryl-3-heteroaryl-1,3-thiazolidin-4-one derivatives” (Bioorg Med Chem Lett, 2008), this text covers inhibition and IC50 for 26 molecules.

SMILES strings stand for the structures. Some results are limits rather than exact numbers.

Experiment [1] addresses Replicase polyprotein 1ab (Severe acute respiratory syndrome-related coronavirus) (UniProt P0C6X7). Nature of the experiment: Inhibition of SARS coronavirus nsp12 at 0.5 mM.
The subject of a further experiment is Escherichia coli. Description: Inhibition of Escherichia coli DNA polymerase 1 Klenow fragment at 0.5 mM.
Experiment [2] relates to Hepatitis C virus. Nature of the experiment: Inhibition of HCV 1b NS5B Cdelta21 polymerase at 0.25 mM relative to control. More on the design: species or system Hepatitis C virus subtype 1b. In outline: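 His-tagged NS5BCΔ21 (genotype 1b) RdRp assay with compound at 0.25 mM and DMSO constant at 10%. Activity without inhibitor, after subtraction of residual background, set as 100%. Values are the mean of at least three independent measurements.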

In experiment [3] the test system is Hepatitis C virus. Nature of the experiment: Inhibition of HCV 1b NS5B Cdelta21 polymerase. The arrangement: species or system Hepatitis C virus subtype 1b. An outline of the steps:
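N-terminal His-tagged NS5B lacking the C-terminal 21 residues (genotype 1b). RdRp activity read as total incorporation of radiolabeled UTP on poly rA/U12. IC50 taken from dose–response curves of 8–12 concentrations, run in duplicate in two independent experiments. DMSO held at 10% in all reactions.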

Usually inhibition stands for the share of the control response that was lost under treatment. Read a low inhibition as a weak effect. Consider `O=C1CSC(c2c(Cl)cccc2Cl)N1Cc1ccco1` (stereo not given), for which the inhibition (in experiment [1]; in the experiment on Escherichia coli) was less than 50% throughout. For the same molecule, 250 µM produced 72.3% inhibition in the experiment with Hepatitis C virus [2].

Turning to `O=C1CSC(c2c(Cl)cccc2Cl)N1c1nc(-c2ccccc2)cc(C(F)(F)F)n1` (stereo not given), the inhibition (in experiment [1]; in the experiment with Escherichia coli) was less than 50% each time. The same molecule had an inhibition at 250 µM with Hepatitis C virus [2] of 66.4%.

A word on the IC50: it is the midpoint of a concentration-inhibition curve. Consider `Cc1cccc(N2C(=O)CSC2c2ccc(N(C)C)cc2)n1` (stereo not given), for which the inhibition (in experiment [1]; in the experiment with Escherichia coli) was less than 50% in each case. In the experiment on Hepatitis C virus [2], this molecule registered an inhibition at 250 µM of 84.7%. In the experiment with Hepatitis C virus [3], this molecule displayed an IC50 of 79.4 µM.

For `O=C1CSC(c2c(F)cccc2Cl)N1c1nc(-c2ccccc2)cc(-c2ccccc2)n1` (stereo not given), the inhibition (in experiment [1]; in the experiment on Escherichia coli) was less than 50% each time. Also, at 250 µM the inhibition in the experiment with Hepatitis C virus [2] was 70.6%.

Regarding `O=C1CSC(c2ccc(-c3ccnc4ccccc34)cc2)N1c1ccccn1` (stereo not given), the inhibition (in experiment [1]; in the experiment on Escherichia coli) was less than 50% in each case. For the same molecule, 250 µM produced 62.2% inhibition with Hepatitis C virus [2].

On to `CC1SC(c2c(Cl)cccc2Cl)N(Cc2cccnc2)C1=O` (stereo not given), for which the inhibition (in experiment [1]; in the experiment on Escherichia coli) was less than 50% in each case. For the same molecule, testing at 250 µM in the experiment with Hepatitis C virus [2] gave an inhibition of 95.6%. The molecule further had an IC50 in the experiment on Hepatitis C virus [3] of 41.8 µM.

`CC1SC(c2c(Cl)cccc2Cl)N(c2ccccn2)C1=O` (stereo not given): the inhibition (in experiment [1]; in the experiment on Escherichia coli) was less than 50% in each case. In the experiment on Hepatitis C virus [2], this molecule had an inhibition at 250 µM of 73%.

Take `Cc1cc(C(F)(F)F)nc(N2C(=O)CSC2c2c(F)cccc2Cl)n1` (stereo not given): the inhibition (in experiment [1]; in the experiment on Escherichia coli) was less than 50% in each case. At 250 µM the inhibition with Hepatitis C virus [2] was 63.6%.

For the molecule `Cc1cc(-c2ccccc2)nc(N2C(=O)CSC2c2c(F)cccc2Cl)n1` (stereo not given), the inhibition (in experiment [1]; with Escherichia coli) was less than 50% each time. This molecule also registered an inhibition at 250 µM in the experiment with Hepatitis C virus [2] of 65.5%.

Turning to `O=C1CSC(c2c(Cl)cccc2Cl)N1c1nc(-c2ccccc2)cc(-c2ccccc2)n1` (stereo not given), the inhibition (in experiment [1]; in the experiment on Escherichia coli) was less than 50% each time. The molecule also yielded an inhibition at 250 µM with Hepatitis C virus [2] of 73.1%.

Turning to `Cc1cccc(N2C(=O)CSC2c2ccc(-c3cccnc3)cc2)n1` (stereo not given), the inhibition (in experiment [1]; in the experiment with Escherichia coli) was less than 50% throughout. For the same molecule, the inhibition at 250 µM in the experiment with Hepatitis C virus [2] stood at 64.2%.

`Cc1cc(-c2ccccc2)nc(N2C(=O)CSC2c2c(Cl)cccc2Cl)n1` (stereo not given): the inhibition (in experiment [1]; in the experiment with Escherichia coli) was less than 50% in each case. At 250 µM the inhibition in the experiment on Hepatitis C virus [2] was 63.6%.

Take `O=C1CSC(c2c(F)cccc2Cl)N1c1ccc2ccccc2n1` (stereo not given): the inhibition (in experiment [1]; in the experiment with Escherichia coli) was less than 50% in each case. For the same molecule, in the experiment on Hepatitis C virus [2], the inhibition at 250 µM came out at 60%.

As for `O=C1CSC(c2c(Cl)cccc2Cl)N1Cc1cccnc1` (stereo not given), the inhibition (in experiment [1]; in the experiment with Escherichia coli) was less than 50% in each case. In the experiment on Hepatitis C virus [2], this molecule displayed an inhibition at 250 µM of 75.6%.

For the molecule `O=C(NN1C(=O)CSC1c1ccccc1F)c1cc(-c2ccc(F)cc2F)ccc1O` (stereo not given), in experiment [1], the inhibition is less than 50%. The same molecule had an inhibition at 250 µM in the experiment with Hepatitis C virus [2] of 92.4%. The molecule also displayed an IC50 with Hepatitis C virus [3] of 48 µM.

For `O=C1CSC(c2ccc(F)cc2)N1c1ccccn1` (stereo not given), the inhibition (in experiment [1]; with Escherichia coli) was less than 50% each time. In addition, the inhibition at 250 µM in the experiment on Hepatitis C virus [2] is 98%. Besides, it took 31.9 µM to reach half-maximal inhibition with Hepatitis C virus [3] (IC50).

As to `Cc1cc(C(F)(F)F)nc(N2C(=O)CSC2c2c(Cl)cccc2Cl)n1` (stereo not given), the inhibition (in experiment [1]; with Escherichia coli) was less than 50% in each case. The inhibition at 250 µM in the experiment on Hepatitis C virus [2] was 72.1%.

Turning to `CN(C)c1ccc(C2SCC(=O)N2c2ccccn2)cc1` (stereo not given), the inhibition (in experiment [1]; in the experiment with Escherichia coli) was less than 50% each time. This molecule also showed an inhibition at 250 µM with Hepatitis C virus [2] of 76.4%.

Turning to `CC1SC(c2c(Cl)cccc2Cl)N(Cc2ccco2)C1=O` (stereo not given), the inhibition (in experiment [1]; in the experiment with Escherichia coli) was less than 50% in each case. Besides, the inhibition at 250 µM with Hepatitis C virus [2] came out at 97.8%. Besides, the IC50 in the experiment with Hepatitis C virus [3] worked out at 32.2 µM.

`COc1cc(O)c2c(c1)oc(=O)c1c3cc(O)c(O)cc3oc21` [WEDELOLACTONE] gave a 50% inhibitory concentration (IC50) with Hepatitis C virus [3] of 36.1 µM.

Regarding `O=C1CCSC(c2c(Cl)cccc2Cl)N1Cc1ccco1` (stereo not given), the inhibition (in experiment [1]; in the experiment on Escherichia coli) was less than 50% in each case. In the experiment on Hepatitis C virus [2], this molecule yielded an inhibition at 250 µM of 94.2%. Also, in the experiment on Hepatitis C virus [3], the IC50 is 52.6 µM.

In experiment [1], `CCc1nnc(N2C(=O)CSC2c2c(F)cccc2F)s1` (stereo not given) showed an inhibition of less than 50%.

For `Cc1cc(C(F)(F)F)nc(N2C(=O)CSC2c2c(Br)cccc2Br)n1` (stereo not given), the inhibition (in experiment [1]; with Escherichia coli) was less than 50% each time. In the experiment on Hepatitis C virus [2], this molecule showed an inhibition at 250 µM of 76.3%.

Consider `O=C1CSC(c2c(F)cccc2F)N1c1nc(-c2ccccc2)cc(-c2ccccc2)n1` (stereo not given), for which the inhibition (in experiment [1]; in the experiment on Escherichia coli) was less than 50% in each case. This molecule also showed an inhibition at 250 µM with Hepatitis C virus [2] of 73.3%.

As to `O=C1CSC(c2c(Br)cccc2Br)N1Cc1cccs1` (stereo not given), the inhibition (in experiment [1]; with Escherichia coli) was less than 50% throughout. In addition, the inhibition at 250 µM in the experiment on Hepatitis C virus [2] was found to be 62.3%.

As to `O=C1CSC2(CCN(Cc3ccccc3)CC2)N1c1ccccn1`, the inhibition (in experiment [1]; with Escherichia coli) was less than 50% in each case. The inhibition at 250 µM in the experiment with Hepatitis C virus [2] was 85.6%. The half-maximal inhibitory concentration (IC50) in the experiment on Hepatitis C virus [3] worked out at 71.9 µM.
